Measurements taken from ChEMBL document CHEMBL1124009 (J Med Chem, 1988).

Legend:
[1] = biological target: Delta-type opioid receptor (Rattus norvegicus, UniProt P33533); assay: Binding affinity in competition with [3H]- DPDPE in Opioid receptor delta 1 binding to rat brain membrane
Method in brief: (§1)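 Brains (minus cerebellum) of male Sprague–Dawley rats (200–250 g) were homogenized, preincubated 30 min at 25 °C and centrifuged twice at 43000g. Homogenate at 0.5% final was incubated with 0.5 nM [3H]CTOP (μ) or 1.0 nM [3H]DPDPE (δ) in 50 mM Tris-HCl pH 7.4 with 5 mM MgCl2, BSA 1 mg/mL and 100 μM PMSF, 120 min at 25 °C, in duplicate. Nonspecific binding was taken with 1 μM naloxone; bound label was filtered and scintillation counted; curves were fit by nonlinear least squares.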

Mu-type opioid receptor = Mu-type opioid receptor (Rattus norvegicus, UniProt P33535); assay: Binding affinity in competition with [3H]- CTOP in Opioid receptor mu 1 binding to rat brain membrane; method in brief: as §1
Somatostatin receptor = assay: Binding affinity in competition with [125I]- CGP-23996 in somatostatin receptor binding to rat brain membrane
Method in brief: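 Rat whole-brain membranes (adult male Sprague–Dawley) at 1.0% final tissue were incubated with 0.2 nM [125I]CGP 23,996 and analogues at 100–0.3 μM. Buffer was 50 mM Tris pH 7.4 with 2.0 mg/mL BSA, 20 μg/mL bacitracin and 5 mM MgCl2. Incubation ran 1 h at 37 °C and ended by rapid filtration through BSA-soaked GF/B filters.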

Sequence of Mu-type opioid receptor (P33535 whole entry): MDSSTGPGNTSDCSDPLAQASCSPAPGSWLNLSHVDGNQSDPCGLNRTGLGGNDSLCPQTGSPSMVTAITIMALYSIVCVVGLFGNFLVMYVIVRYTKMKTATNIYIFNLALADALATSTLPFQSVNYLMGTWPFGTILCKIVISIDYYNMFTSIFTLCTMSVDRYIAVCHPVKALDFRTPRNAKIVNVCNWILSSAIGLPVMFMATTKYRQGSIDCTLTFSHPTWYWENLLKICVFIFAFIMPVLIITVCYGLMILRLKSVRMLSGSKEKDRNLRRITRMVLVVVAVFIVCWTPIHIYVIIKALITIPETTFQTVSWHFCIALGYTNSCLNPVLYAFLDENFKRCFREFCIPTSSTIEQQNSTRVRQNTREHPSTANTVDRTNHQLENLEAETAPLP
Sequence of Delta-type opioid receptor (P33533 whole entry): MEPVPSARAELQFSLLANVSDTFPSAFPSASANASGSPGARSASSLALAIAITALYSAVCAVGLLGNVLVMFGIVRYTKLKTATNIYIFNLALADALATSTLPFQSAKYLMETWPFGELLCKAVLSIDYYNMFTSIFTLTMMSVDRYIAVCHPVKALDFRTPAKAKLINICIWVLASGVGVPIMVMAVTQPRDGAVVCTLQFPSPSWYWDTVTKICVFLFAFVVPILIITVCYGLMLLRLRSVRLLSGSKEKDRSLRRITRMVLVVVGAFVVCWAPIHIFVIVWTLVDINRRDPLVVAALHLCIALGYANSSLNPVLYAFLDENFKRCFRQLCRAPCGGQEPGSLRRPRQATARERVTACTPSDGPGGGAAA

| SMILES | IC50 [1] [µM] | IC50 (Mu-type opioid receptor) [µM] | IC50 (Somatostatin receptor) [µM] |
| --- | --- | --- | --- |
| C[C@@H](O)[C@@H]1NC(=O)[C@H](CCCCN)NC(=O)C(Cc2c[nH]c3ccccc23)NC(=O)[C@H](Cc2ccc(O)cc2)NC(=O)[C@@H](NC(=O)[C@H]2Cc3ccccc3CN2)CSSC(C)(C)[C@@H](C(=O)N[C@@H](CO)C(N)=O)NC1=O (stereo in doubt) [listing 1 of 2 here] | 3.83 | 0.0078 | – |
| C[C@@H](O)[C@@H]1NC(=O)[C@H](CCCN)NC(=O)C(Cc2c[nH]c3ccccc23)NC(=O)[C@H](Cc2ccc(O)cc2)NC(=O)[C@@H](NC(=O)[C@H](N)Cc2ccccc2)CSSC(C)(C)[C@@H](C(N)=O)NC1=O (stereo in doubt) [listing 1 of 2 here] | > 10 | 0.187 | – |
| C[C@@H](O)[C@H](NC(=O)[C@@H]1NC(=O)[C@H](CCCCN)NC(=O)C(Cc2c[nH]c3ccccc23)NC(=O)[C@H](Cc2ccc(O)cc2)NC(=O)[C@@H](NC(=O)[C@@H](N)Cc2ccccc2)CSSC1(C)C)C(N)=O (stereo in doubt) [listing 1 of 2 here] | > 10 | – | – |
| C[C@@H](O)[C@@H]1NC(=O)[C@H](CCCCN)NC(=O)C(Cc2c[nH]c3ccccc23)NC(=O)[C@H](Cc2ccc(O)cc2)NC(=O)[C@@H](NC(=O)[C@H](N)Cc2ccccc2)CSSC(C)(C)[C@@H](C(=O)N[C@@H](CC(=O)O)C(N)=O)NC1=O (stereo in doubt) [listing 1 of 2 here] | – | – | 8.3 |
| C[C@@H](O)[C@H](NC(=O)[C@H]1NC(=O)[C@H]([C@@H](C)O)NC(=O)[C@H](CCCCN)NC(=O)C(Cc2c[nH]c3ccccc23)NC(=O)[C@H](Cc2ccc(O)cc2)NC(=O)[C@@H](NC(=O)C(N)Cc2c[nH]c3ccccc23)CSSC1(C)C)C(N)=O (stereo in doubt) [listing 1 of 2 here] | > 10 | 0.0063 | – |
| C[C@@H](O)[C@H](NC(=O)[C@H]1NC(=O)[C@H]([C@@H](C)O)NC(=O)[C@H](CCCCN)NC(=O)C(Cc2c[nH]c3ccccc23)NC(=O)[C@@H](Cc2ccc(O)cc2)NC(=O)[C@@H](NC(=O)[C@H]2Cc3ccccc3CN2)CSSC1(C)C)C(N)=O (stereo in doubt) | – | – | 0.949 |
| C[C@@H](O)[C@H](NC(=O)[C@H]1NC(=O)[C@H](CC(N)=O)NC(=O)[C@H](Cc2ccc(O)cc2)NC(=O)[C@@H](NC(=O)[C@H](N)Cc2ccccc2)CSSC1(C)C)C(N)=O | > 10 | – | – |
| C[C@@H](O)[C@H](NC(=O)[C@H]1NC(=O)[C@H]([C@@H](C)O)NC(=O)[C@H](CCCCN)NC(=O)C(Cc2c[nH]c3ccccc23)NC(=O)[C@H](Cc2ccc(O)cc2)NC(=O)[C@@H](NC(=O)C(N)Cc2c[nH]c3ccccc23)CSSC1(C)C)C(N)=O (stereo in doubt) [listing 2 of 2 here] | – | – | 1.599 |
| C[C@@H](O)[C@H](NC(=O)[C@H]1NC(=O)[C@H]([C@@H](C)O)NC(=O)[C@H](CCCN)NC(=O)[C@@H](Cc2c[nH]c3ccccc23)NC(=O)[C@H](Cc2ccc(O)cc2)NC(=O)[C@@H](NC(=O)[C@H](N)Cc2ccccc2)CSSC1(C)C)C(N)=O | 5.6 | – | – |
| C[C@@H](O)[C@@H]1NC(=O)[C@H](CCCN)NC(=O)C(Cc2c[nH]c3ccccc23)NC(=O)[C@H](Cc2ccc(O)cc2)NC(=O)[C@@H](NC(=O)[C@H](N)Cc2ccccc2)CSSC(C)(C)[C@@H](C(N)=O)NC1=O (stereo in doubt) [listing 2 of 2 here] | – | – | 47.273 |
| C[C@@H](O)[C@@H]1NC(=O)[C@H](CCCCN)NC(=O)C(Cc2c[nH]c3ccccc23)NC(=O)[C@H](Cc2ccc(O)cc2)NC(=O)[C@@H](NC(=O)[C@H]2Cc3ccccc3CN2)CSSC(C)(C)[C@@H](C(=O)N[C@@H](CO)C(N)=O)NC1=O (stereo in doubt) [listing 2 of 2 here] | – | – | 1.499 |
| C[C@@H](O)[C@H](NC(=O)[C@H]1NC(=O)[C@H](CCCCN)NC(=O)C(Cc2c[nH]c3ccccc23)NC(=O)[C@@H](Cc2ccc(O)cc2)NC(=O)[C@@H](NC(=O)[C@H]2Cc3ccccc3CN2)CSSC1(C)C)C(N)=O (stereo in doubt) [listing 1 of 2 here] | > 10 | 9.41 | – |
| C[C@@H](O)[C@H](NC(=O)[C@@H]1NC(=O)[C@H]([C@@H](C)O)NC(=O)[C@@H](Cc2c[nH]c3ccccc23)NC(=O)[C@H](Cc2ccc(O)cc2)NC(=O)[C@@H](NC(=O)[C@H](N)Cc2ccccc2)CSSC1(C)C)C(N)=O | 7.82 | 10 | – |
| C[C@@H](O)[C@@H]1NC(=O)[C@H](CCCCN)NC(=O)C(Cc2c[nH]c3ccccc23)NC(=O)[C@H](Cc2ccc(O)cc2)NC(=O)[C@@H](NC(=O)[C@H](N)Cc2ccccc2)CSSC(C)(C)[C@@H](C(=O)N[C@@H](CC(N)=O)C(N)=O)NC1=O (stereo in doubt) [listing 1 of 2 here] | – | – | 1.801 |
| C[C@@H](O)[C@H](NC(=O)[C@H]1NC(=O)[C@H](CCCCN)NC(=O)C(Cc2c[nH]c3ccccc23)NC(=O)[C@@H](Cc2ccc(O)cc2)NC(=O)[C@@H](NC(=O)[C@H]2Cc3ccccc3CN2)CSSC1(C)C)C(N)=O (stereo in doubt) [listing 2 of 2 here] | – | – | 13.61 |
| C[C@@H](O)[C@H](NC(=O)[C@H]1NC(=O)[C@H]([C@@H](C)O)NC(=O)[C@H](CCCN=C(N)N)NC(=O)[C@@H](Cc2c[nH]c3ccccc23)NC(=O)[C@H](Cc2ccc(O)cc2)NC(=O)[C@@H](NC(=O)[C@H](N)Cc2ccccc2)CSSC1(C)C)C(N)=O | 5.31 | 0.0021 | – |
| C[C@@H](O)[C@H](NC(=O)[C@H]1NC(=O)[C@H]([C@@H](C)O)NC(=O)[C@H](CCCN)NC(=O)C(Cc2c[nH]c3ccccc23)NC(=O)[C@@H](Cc2ccc(O)cc2)NC(=O)[C@@H](NC(=O)[C@H]2Cc3ccccc3CN2C(=O)CN)CSSC1(C)C)C(N)=O (stereo in doubt) [listing 1 of 2 here] | 5.35 | 0.278 | – |
| C[C@@H](O)[C@@H]1NC(=O)[C@H](CCCCN)NC(=O)C(Cc2c[nH]c3ccccc23)NC(=O)[C@H](Cc2ccc(O)cc2)NC(=O)[C@@H](NC(=O)[C@H](N)Cc2ccccc2)CSSC(C)(C)[C@@H](C(=O)N[C@@H](CO)C(N)=O)NC1=O (stereo in doubt) | – | – | 1.888 |
| C[C@@H](O)[C@H](NC(=O)[C@H]1NC(=O)[C@H]([C@@H](C)O)NC(=O)[C@H](CCCN)NC(=O)C(Cc2c[nH]c3ccccc23)NC(=O)[C@@H](Cc2ccc(O)cc2)NC(=O)[C@@H](NC(=O)[C@H]2Cc3ccccc3CN2C(=O)CN)CSSC1(C)C)C(N)=O (stereo in doubt) [listing 2 of 2 here] | – | – | 19.408 |
| C[C@@H](O)[C@@H]1NC(=O)[C@H](CCCCN)NC(=O)C(Cc2c[nH]c3ccccc23)NC(=O)[C@H](Cc2ccc(O)cc2)NC(=O)[C@@H](NC(=O)[C@H](N)Cc2ccccc2)CSSC(C)(C)[C@@H](C(N)=O)NC1=O (stereo in doubt) | – | – | 1.942 |
| C[C@@H](O)[C@@H]1NC(=O)[C@H](CCCCN)NC(=O)C(Cc2c[nH]c3ccccc23)NC(=O)[C@H](Cc2ccc(O)cc2)NC(=O)[C@@H](NC(=O)[C@H](N)Cc2ccccc2)CSSC(C)(C)[C@@H](C(=O)N[C@@H](CC(=O)O)C(N)=O)NC1=O (stereo in doubt) [listing 2 of 2 here] | > 10 | 3.47 | – |
| C[C@@H](O)[C@@H]1NC(=O)[C@H](CCCCN)NC(=O)C(Cc2c[nH]c3ccccc23)NC(=O)[C@H](Cc2ccc(O)cc2)NC(=O)[C@@H](NC(=O)[C@H](N)Cc2ccccc2)CSSC(C)(C)[C@@H](C(=O)N[C@@H](CC(N)=O)C(N)=O)NC1=O (stereo in doubt) [listing 2 of 2 here] | > 10 | 0.13 | – |
| CN[C@H](Cc1ccccc1)C(=O)N[C@H]1CSSC(C)(C)[C@@H](C(=O)N[C@H](C(N)=O)[C@@H](C)O)NC(=O)[C@H]([C@@H](C)O)NC(=O)[C@H](CCCN)NC(=O)C(Cc2c[nH]c3ccccc23)NC(=O)[C@H](Cc2ccc(O)cc2)NC1=O (stereo in doubt) | – | – | 8.054 |
| C[C@@H](O)[C@H](NC(=O)[C@@H]1NC(=O)[C@H](CCCCN)NC(=O)C(Cc2c[nH]c3ccccc23)NC(=O)[C@H](Cc2ccc(O)cc2)NC(=O)[C@@H](NC(=O)[C@@H](N)Cc2ccccc2)CSSC1(C)C)C(N)=O (stereo in doubt) [listing 2 of 2 here] | – | – | 6.103 |
